Measurements: ChEMBL document CHEMBL4118021, “Studies of TAK1-centered polypharmacology with novel covalent TAK1 inhibitors” (Bioorg Med Chem, 2017)
Active and inactive are the calls of the source.

Tests used:
[1] = biological target: Protein diaphanous homolog 1 (Homo sapiens) (UniProt O60610); assay: Binding affinity to DIAPH1 in human NCI-H358 cells at 1 uM by mass spectrometry based pull down assay; format: cell-based
[2] = biological target: Protein transport protein Sec16A (Homo sapiens) (UniProt O15027); assay: Binding affinity to SEC16A in human NCI-H23 cells at 1 uM by mass spectrometry based pull down assay; format: cell-based
[3] = biological target: Importin-5 (Homo sapiens) (UniProt O00410); assay: Binding affinity to IPO5 in human NCI-H358 cells at 1 uM by mass spectrometry based pull down assay; format: cell-based
[4] = biological target: RuvB-like 1 (Homo sapiens) (UniProt Q9Y265); assay: Binding affinity to RUVBL1 in human NCI-H23 cells at 1 uM by mass spectrometry based pull down assay; format: cell-based
[5] = biological target: GTP-binding protein Rheb (Homo sapiens) (UniProt Q15382); assay: Binding affinity to RHEB in human NCI-H358 cells at 1 uM by mass spectrometry based pull down assay; format: cell-based
Sequence of GTP-binding protein Rheb (Homo sapiens) (Q15382 whole entry): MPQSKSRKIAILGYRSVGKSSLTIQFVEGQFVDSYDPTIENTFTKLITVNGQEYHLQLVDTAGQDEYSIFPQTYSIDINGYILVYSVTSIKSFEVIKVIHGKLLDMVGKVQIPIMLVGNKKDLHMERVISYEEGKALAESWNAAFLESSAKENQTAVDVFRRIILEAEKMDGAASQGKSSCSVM

[6] = biological target: Apoptosis-inducing factor 1, mitochondrial (Homo sapiens) (UniProt O95831); assay: Binding affinity to AIFM1 in human NCI-H23 cells at 1 uM by mass spectrometry based pull down assay; format: cell-based
Summary of the method: (§1)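 NCI-H23 or NCI-H358 cells were grown and lysed. Lysates were incubated overnight at 4 °C with 1 μM biotinylated covalent probe or DMSO, then pulled down on streptavidin beads. Proteins were run on polyacrylamide gels and stained with Coomassie. Bands were excised, digested and identified by mass spectrometry.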

[7] = biological target: Low molecular weight phosphotyrosine protein phosphatase (Homo sapiens) (UniProt P24666); assay: Binding affinity to ACP1 in human NCI-H358 cells at 1 uM by mass spectrometry based pull down assay; format: cell-based; summary of the method: as §1
Sequence of Low molecular weight phosphotyrosine protein phosphatase (Homo sapiens) (P24666 whole entry): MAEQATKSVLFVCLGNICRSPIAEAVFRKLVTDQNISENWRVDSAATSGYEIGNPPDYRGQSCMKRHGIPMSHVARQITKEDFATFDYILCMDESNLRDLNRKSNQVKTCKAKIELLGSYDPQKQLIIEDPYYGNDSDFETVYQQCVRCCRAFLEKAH

[8] = biological target: Proteasome activator complex subunit 2 (Homo sapiens) (UniProt Q9UL46); assay: Binding affinity to PSME2 in human NCI-H23 cells at 1 uM by mass spectrometry based pull down assay; format: cell-based
Sequence of Proteasome activator complex subunit 2 (Homo sapiens) (Q9UL46 whole entry, one chain of several): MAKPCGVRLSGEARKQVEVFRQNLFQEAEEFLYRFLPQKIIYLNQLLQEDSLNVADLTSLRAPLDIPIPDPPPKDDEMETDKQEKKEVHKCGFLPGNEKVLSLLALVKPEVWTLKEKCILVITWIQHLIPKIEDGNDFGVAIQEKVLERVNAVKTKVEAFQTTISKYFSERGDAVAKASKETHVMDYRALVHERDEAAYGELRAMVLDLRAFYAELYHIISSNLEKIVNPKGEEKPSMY

Plectin (Homo sapiens) = Plectin (Homo sapiens) (UniProt Q15149); assay: Binding affinity to PLEC in human NCI-H23 cells at 1 uM by mass spectrometry based pull down assay; format: cell-based
[9] = biological target: Melanoma-associated antigen 4 (Homo sapiens) (UniProt P43358); assay: Binding affinity to MAGEA4 in human NCI-H23 cells at 1 uM by mass spectrometry based pull down assay; format: cell-based
Sequence of Melanoma-associated antigen 4 (Homo sapiens) (P43358 whole entry): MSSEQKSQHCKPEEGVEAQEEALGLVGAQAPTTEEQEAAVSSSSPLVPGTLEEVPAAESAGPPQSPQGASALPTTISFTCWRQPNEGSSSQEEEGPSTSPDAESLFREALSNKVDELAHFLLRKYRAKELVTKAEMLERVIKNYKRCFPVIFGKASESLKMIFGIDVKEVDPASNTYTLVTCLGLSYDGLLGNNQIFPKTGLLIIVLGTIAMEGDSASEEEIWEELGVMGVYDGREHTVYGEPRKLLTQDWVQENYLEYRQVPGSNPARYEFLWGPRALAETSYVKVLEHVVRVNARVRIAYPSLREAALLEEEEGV

[10] = biological target: Thioredoxin (Homo sapiens) (UniProt P10599); assay: Binding affinity to TXN in human NCI-H23 cells at 1 uM by mass spectrometry based pull down assay; format: cell-based
Beclin-1 (Homo sapiens) = Beclin-1 (Homo sapiens) (UniProt Q14457); assay: Binding affinity to BECN1 in human NCI-H358 cells at 1 uM by mass spectrometry based pull down assay; format: cell-based
Sequence of Beclin-1 (Homo sapiens) (Q14457 whole entry): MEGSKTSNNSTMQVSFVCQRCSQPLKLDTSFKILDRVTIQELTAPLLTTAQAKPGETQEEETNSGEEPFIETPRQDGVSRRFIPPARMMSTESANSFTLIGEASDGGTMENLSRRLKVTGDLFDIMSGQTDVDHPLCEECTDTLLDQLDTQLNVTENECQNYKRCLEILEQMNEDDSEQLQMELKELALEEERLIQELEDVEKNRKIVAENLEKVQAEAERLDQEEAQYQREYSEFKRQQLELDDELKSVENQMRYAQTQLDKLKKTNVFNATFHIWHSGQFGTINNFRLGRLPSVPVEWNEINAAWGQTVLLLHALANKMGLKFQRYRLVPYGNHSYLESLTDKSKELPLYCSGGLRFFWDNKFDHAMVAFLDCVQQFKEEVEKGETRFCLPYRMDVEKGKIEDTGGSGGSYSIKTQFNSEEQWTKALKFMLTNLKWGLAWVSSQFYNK

[11] = biological target: Probable ATP-dependent RNA helicase DDX5 (Homo sapiens) (UniProt P17844); assay: Binding affinity to DDX5 in human NCI-H23 cells at 1 uM by mass spectrometry based pull down assay; format: cell-based
Sequence of Probable ATP-dependent RNA helicase DDX5 (Homo sapiens) (P17844 whole entry): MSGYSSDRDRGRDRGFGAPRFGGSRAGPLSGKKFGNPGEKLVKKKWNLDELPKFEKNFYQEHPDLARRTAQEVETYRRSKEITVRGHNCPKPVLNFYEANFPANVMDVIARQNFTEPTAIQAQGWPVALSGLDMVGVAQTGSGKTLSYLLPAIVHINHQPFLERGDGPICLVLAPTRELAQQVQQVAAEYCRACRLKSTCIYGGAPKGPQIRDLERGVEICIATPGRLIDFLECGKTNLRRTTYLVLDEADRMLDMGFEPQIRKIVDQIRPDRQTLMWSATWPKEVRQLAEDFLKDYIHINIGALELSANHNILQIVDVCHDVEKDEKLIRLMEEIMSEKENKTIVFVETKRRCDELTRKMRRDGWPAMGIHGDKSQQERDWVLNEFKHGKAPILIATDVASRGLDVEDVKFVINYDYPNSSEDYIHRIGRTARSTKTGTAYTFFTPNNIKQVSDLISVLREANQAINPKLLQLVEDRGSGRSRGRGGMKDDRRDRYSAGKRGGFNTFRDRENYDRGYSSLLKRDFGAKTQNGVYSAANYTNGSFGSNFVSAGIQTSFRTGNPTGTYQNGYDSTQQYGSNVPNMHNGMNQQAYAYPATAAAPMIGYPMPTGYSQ

Vinculin (Homo sapiens) = Vinculin (Homo sapiens) (UniProt P18206); assay: Binding affinity to VCL in human NCI-H358 cells at 1 uM by mass spectrometry based pull down assay; format: cell-based
[12] = biological target: Glutamate--cysteine ligase catalytic subunit (Homo sapiens) (UniProt P48506); assay: Binding affinity to GCLC in human NCI-H23 cells at 1 uM by mass spectrometry based pull down assay; format: cell-based
[13] = biological target: Aurora kinase B (Homo sapiens) (UniProt Q96GD4); assay: Binding affinity to AURKB in human NCI-H358 cells at 1 uM by mass spectrometry based pull down assay; format: cell-based
[14] = biological target: UV radiation resistance-associated gene protein (Homo sapiens) (UniProt Q9P2Y5); assay: Binding affinity to UVRAG in human NCI-H358 cells at 1 uM by mass spectrometry based pull down assay; format: cell-based
[15] = biological target: Aldehyde dehydrogenase family 3 member A2 (Homo sapiens) (UniProt P51648); assay: Binding affinity to ALDH3A2 in human NCI-H358 cells at 1 uM by mass spectrometry based pull down assay; format: cell-based
Sequence of Aldehyde dehydrogenase family 3 member A2 (Homo sapiens) (P51648 whole entry): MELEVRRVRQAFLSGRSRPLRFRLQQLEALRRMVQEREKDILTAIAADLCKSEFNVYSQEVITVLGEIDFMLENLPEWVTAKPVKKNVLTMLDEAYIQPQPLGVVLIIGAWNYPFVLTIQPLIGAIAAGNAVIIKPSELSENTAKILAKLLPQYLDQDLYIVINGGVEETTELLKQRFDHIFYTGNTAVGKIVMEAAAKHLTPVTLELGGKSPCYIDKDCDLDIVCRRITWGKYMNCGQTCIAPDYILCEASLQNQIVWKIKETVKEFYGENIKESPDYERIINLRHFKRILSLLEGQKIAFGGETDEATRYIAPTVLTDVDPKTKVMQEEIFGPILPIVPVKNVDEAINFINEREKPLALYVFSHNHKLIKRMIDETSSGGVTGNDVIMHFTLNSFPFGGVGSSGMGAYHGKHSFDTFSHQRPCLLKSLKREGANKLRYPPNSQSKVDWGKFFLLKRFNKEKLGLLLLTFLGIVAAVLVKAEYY

[16] = biological target: Bifunctional glutamate/proline--tRNA ligase (Homo sapiens) (UniProt P07814); assay: Binding affinity to EPRS in human NCI-H358 cells at 1 uM by mass spectrometry based pull down assay; format: cell-based
Sequence of Bifunctional glutamate/proline--tRNA ligase (Homo sapiens) (P07814 whole entry): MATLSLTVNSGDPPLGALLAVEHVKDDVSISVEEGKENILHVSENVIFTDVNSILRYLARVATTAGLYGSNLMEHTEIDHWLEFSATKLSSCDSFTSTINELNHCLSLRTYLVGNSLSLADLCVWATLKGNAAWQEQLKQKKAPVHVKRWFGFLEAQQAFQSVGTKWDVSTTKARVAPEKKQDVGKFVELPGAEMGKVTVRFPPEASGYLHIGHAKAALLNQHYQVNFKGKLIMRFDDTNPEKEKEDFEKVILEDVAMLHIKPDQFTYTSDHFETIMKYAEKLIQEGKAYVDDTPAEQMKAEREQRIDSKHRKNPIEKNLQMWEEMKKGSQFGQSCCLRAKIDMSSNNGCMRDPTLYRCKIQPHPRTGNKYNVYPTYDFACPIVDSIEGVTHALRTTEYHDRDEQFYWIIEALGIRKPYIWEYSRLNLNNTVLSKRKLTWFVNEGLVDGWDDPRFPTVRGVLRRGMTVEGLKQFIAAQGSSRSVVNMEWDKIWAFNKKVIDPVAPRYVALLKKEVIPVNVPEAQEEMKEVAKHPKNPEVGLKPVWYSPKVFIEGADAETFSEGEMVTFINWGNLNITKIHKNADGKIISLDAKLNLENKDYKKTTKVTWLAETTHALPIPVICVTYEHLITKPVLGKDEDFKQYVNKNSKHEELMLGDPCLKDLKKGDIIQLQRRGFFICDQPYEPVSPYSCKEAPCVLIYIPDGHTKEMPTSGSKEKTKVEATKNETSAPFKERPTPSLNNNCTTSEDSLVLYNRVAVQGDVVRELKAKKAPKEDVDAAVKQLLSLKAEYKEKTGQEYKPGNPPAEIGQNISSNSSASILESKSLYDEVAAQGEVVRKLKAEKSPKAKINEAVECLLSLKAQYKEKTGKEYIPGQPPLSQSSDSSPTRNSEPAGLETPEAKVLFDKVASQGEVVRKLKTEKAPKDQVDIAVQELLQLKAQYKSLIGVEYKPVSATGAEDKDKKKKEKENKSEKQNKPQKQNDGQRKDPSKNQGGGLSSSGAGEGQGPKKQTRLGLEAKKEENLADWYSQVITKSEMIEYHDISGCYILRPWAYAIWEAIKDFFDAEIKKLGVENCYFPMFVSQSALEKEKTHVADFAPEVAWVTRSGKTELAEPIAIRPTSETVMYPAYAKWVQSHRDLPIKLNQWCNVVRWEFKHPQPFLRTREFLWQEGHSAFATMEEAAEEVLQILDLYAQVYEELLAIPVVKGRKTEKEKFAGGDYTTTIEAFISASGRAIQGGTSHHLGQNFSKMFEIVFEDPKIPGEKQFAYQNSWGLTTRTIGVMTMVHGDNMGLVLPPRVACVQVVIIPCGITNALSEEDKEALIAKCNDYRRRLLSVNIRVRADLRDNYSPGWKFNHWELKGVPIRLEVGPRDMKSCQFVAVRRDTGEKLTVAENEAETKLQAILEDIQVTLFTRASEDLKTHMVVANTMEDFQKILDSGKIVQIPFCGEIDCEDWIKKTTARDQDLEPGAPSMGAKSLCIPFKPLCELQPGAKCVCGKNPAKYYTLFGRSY

[17] = biological target: Histone H2B type 2-F (Homo sapiens) (UniProt Q5QNW6); assay: Binding affinity to HIST2H2BF in human NCI-H23 cells at 1 uM by mass spectrometry based pull down assay; format: cell-based
[18] = biological target: Aldehyde dehydrogenase family 3 member A2 (Homo sapiens) (UniProt P51648); assay: Binding affinity to ALDH3A2 in human NCI-H23 cells at 1 uM by mass spectrometry based pull down assay; format: cell-based
[19] = biological target: Eukaryotic translation initiation factor 5B (Homo sapiens) (UniProt O60841); assay: Binding affinity to EIF5B in human NCI-H23 cells at 1 uM by mass spectrometry based pull down assay; format: cell-based
[20] = biological target: Small ribosomal subunit protein uS7m (Homo sapiens) (UniProt Q9Y2R9); assay: Binding affinity to MRPS7 in human NCI-H358 cells at 1 uM by mass spectrometry based pull down assay; format: cell-based
[21] = biological target: Sarcoplasmic/endoplasmic reticulum calcium ATPase 2 (Homo sapiens) (UniProt P16615); assay: Binding affinity to ATP2A2 in human NCI-H23 cells at 1 uM by mass spectrometry based pull down assay; format: cell-based
Sequence of Sarcoplasmic/endoplasmic reticulum calcium ATPase 2 (Homo sapiens) (P16615 whole entry): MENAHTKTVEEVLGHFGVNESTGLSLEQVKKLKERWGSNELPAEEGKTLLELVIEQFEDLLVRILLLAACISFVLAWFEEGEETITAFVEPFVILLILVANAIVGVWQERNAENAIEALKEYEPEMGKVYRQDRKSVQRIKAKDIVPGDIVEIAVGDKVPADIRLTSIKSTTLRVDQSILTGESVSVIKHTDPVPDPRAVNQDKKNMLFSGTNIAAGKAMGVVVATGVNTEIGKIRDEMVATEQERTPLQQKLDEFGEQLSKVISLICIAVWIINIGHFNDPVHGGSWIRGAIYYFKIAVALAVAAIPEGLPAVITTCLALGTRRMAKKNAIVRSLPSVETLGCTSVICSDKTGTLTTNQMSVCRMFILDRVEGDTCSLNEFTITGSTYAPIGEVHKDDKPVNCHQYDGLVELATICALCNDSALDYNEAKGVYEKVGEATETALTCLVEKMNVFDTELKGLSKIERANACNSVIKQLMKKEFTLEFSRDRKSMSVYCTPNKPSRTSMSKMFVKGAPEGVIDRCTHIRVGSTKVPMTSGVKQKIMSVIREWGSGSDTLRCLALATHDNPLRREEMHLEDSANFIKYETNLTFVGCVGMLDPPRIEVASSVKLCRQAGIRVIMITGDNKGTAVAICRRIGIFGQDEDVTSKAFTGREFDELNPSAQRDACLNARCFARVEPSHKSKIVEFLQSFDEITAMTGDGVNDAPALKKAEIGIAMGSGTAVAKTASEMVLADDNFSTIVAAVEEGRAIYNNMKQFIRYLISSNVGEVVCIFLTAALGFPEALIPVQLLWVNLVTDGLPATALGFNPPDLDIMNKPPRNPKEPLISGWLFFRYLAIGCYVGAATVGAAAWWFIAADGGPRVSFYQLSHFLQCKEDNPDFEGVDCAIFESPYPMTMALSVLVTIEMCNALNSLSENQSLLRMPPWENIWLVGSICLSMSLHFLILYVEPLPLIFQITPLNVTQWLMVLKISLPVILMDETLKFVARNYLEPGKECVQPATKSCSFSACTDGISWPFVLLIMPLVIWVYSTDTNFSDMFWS

[22] = biological target: Proteasome Macropain subunit MB1 (Homo sapiens) (UniProt P28074); assay: Binding affinity to PSMB5 in human NCI-H23 cells at 1 uM by mass spectrometry based pull down assay; format: cell-based
[23] = biological target: Serine/threonine-protein kinase TAO2 (Homo sapiens) (UniProt Q9UL54); assay: Inhibition of TAO2 in human SKCO1 cells at 1 uM after 4 hrs using biotin labeled DVKAGNILLSEPGLVK probe by mass-spectrometric analysis relative to control; format: cell-based
[24] = biological target: Activin receptor type-1 (Homo sapiens) (UniProt Q04771); assay: Inhibition of human ACVR1 (188 to 509 residues) expressed in bacterial expression system assessed as enzyme activity at 1 uM by KINOMEScan assay relative to control; parameters: scale not given: the % may be the effect or the level left
Summary of the method: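 In vitro ATP-site competition binding assay (KinomeScan) across a panel of 456 kinases. Compound was tested at 1 and 10 μM. The read-out is the binding inhibition score relative to control.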

[25] = biological target: Serine/threonine-protein kinase MARK2 (Homo sapiens) (UniProt Q7KZI7); assay: Inhibition of MARK2 in human SKCO1 cells at 1 uM after 4 hrs using biotin labeled EVAVKIIDK probe by mass-spectrometric analysis relative to control; format: cell-based
[26] = biological target: Serine/threonine-protein kinase 38 (Homo sapiens) (UniProt Q15208); assay: Inhibition of NDR1 in human SKCO1 cells at 1 uM after 4 hrs using biotin labeled DIKPDNLLLDSK probe by mass-spectrometric analysis relative to control; format: cell-based
[27] = biological target: Ribosomal protein S6 kinase alpha-3 (Homo sapiens) (UniProt P51812); assay: Inhibition of RSK2 domain2 in human SKCO1 cells at 1 uM after 4 hrs using biotin labeled DLKPSNILYVDESGNPESIR probe by mass-spectrometric analysis relative to control; format: cell-based

C=CC(=O)Nc1ccccc1Nc1nc(Nc2ccc(N3CCN(CCOCCOCCOCCNC(=O)CCCC[C@@H]4SC[C@@H]5NC(=O)N[C@@H]54)CC3)cc2)ncc1Cl
active: Activity [1] | Activity [2] | Activity [3] | Activity [4] | Activity [5] | Activity [6] | Activity [7] | Activity [8] | Activity (Plectin (Homo sapiens)) | Activity [9] | Activity [10] | Activity (Beclin-1 (Homo sapiens)) | Activity [11] | Activity (Vinculin (Homo sapiens)) | Activity [12] | Activity [13] | Activity [14] | Activity [15] | Activity [16] | Activity [17] | Activity [18] | Activity [19] | Activity [20] | Activity [21] | Activity [22]

COc1cc(O)c2c(c1)/C=C/C[C@H](O)[C@H](O)C(=O)/C=C\C[C@H](C)OC2=O
-2.5%: inhibition [23]
21%: Activity [24]

C=CC(=O)Nc1ccccc1Nc1nc(Nc2ccc(N3CCN(C)CC3)cc2)ncc1Cl
-5.7%: inhibition [25]
-4.9%: inhibition [26]

C=CC(=O)Nc1ccccc1Oc1nc(Nc2cnn(CCOC)c2)ncc1Cl
-9.3%: inhibition [27]
